T cruzi growth-1 – T. cruzi intracellular proliferation inhibitors, primary screen, cell-based, beta-gal Tulahuen parasites, NIH3T3 host, luminescence; T. cruzi beta-gal in NIH3T3, GalScreen luminescence, 90 h; inhibition, % at 8.34 µM; 5.9% of 77,000 active;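 active = mean inhibition above about 93%, with at least 55% of replicates each passing it, limit read from the data, passing the limit was not always enough; inconclusive = only one of those two conditions holds; inactive = neither condition holds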
IDH1 mut inh – inhibitors of IDH1 R132H reductase, primary screen, biochemical, plate reader, single point; inhibition, % at 10 µM; diaphorase/resazurin fluorescence, 60 min; Isocitrate dehydrogenase [NADP] cytoplasmic (Homo sapiens), O75874; 0.18% of 70,000 active; in the data active = inhibition above about 34%; inconclusive = no clear call, values can overlap the other calls; inactive = below about 11%;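 note: 0% = DMSO and 100% = no enzyme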
KDM4C inh – inhibitors of GASC-1 (KDM4C) histone demethylase, primary screen, biochemical, single concentration HTS. GST-KDM4C 2-372, H3K9me3 peptide, LANCE TR-FRET. inhibition, % at 12.5 µM. 0.15% of 96,000 active;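 active = mean replicate inhibition above about 25%, with at least 55% of replicates also reaching it, limit read from the data, passing the limit was not always enough; inconclusive = only one of those two conditions met; inactive = neither condition met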
Target sequence (Q9H3R0 2-372 limits assumed): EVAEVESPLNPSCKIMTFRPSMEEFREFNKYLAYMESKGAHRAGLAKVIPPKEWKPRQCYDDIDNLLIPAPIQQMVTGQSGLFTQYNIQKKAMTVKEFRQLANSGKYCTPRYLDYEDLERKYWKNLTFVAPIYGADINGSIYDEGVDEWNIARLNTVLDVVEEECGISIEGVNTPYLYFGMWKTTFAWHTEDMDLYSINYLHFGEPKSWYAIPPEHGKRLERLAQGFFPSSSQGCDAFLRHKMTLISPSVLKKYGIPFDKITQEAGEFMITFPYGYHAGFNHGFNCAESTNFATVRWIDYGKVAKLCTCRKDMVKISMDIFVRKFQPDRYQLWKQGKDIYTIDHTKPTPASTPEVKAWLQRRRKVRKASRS
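material = GST-tagged GASC-1 (JMJD2C) catalytic fragment, aa 2-372 | amount = enzyme final amount 10 nM | medium = HEPES buffer, pH 7.5, plus ascorbate | also added = H3K9me3 peptide substrate, Fe(II), 2-oxoglutarate | dosing = single dose | times = 30 min demethylation and 1 h detection at room temperature | detection = LANCE TR-FRET | read-out basis = Fall in 671/618 emission ratio as inhibition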
T cruzi growth-2 – T. cruzi intracellular proliferation inhibitors, confirmation, cell-based, NIH3T3 host, beta-gal parasite, luminescence, cherry-pick; shares compounds with T cruzi growth-1; inhibition, % at 8.35 µM; 72% of 5,600 active; AID 651739, 2012; T. cruzi beta-gal in NIH3T3, GalScreen luminescence, 90 h;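 active = mean replicate inhibition above about 95% and at least 55% of replicates individually reaching it, limit read from the data; inconclusive = only one of the two criteria is met; inactive = neither criterion is met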
T cruzi growth-3 – inhibitors of intracellular T. cruzi replication, confirmation, NIH3T3 host cells, beta-gal parasites, cherry-pick, set 2; shares compounds with T cruzi growth-1; T. cruzi beta-gal in NIH3T3, GalScreen luminescence, 90 h; inhibition, % at 2.09 µM; 21% of 5,600 active; AID 651740, 2012;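 active = mean inhibition above about 95%, with at least 55% of replicates also reaching it, limit read from the data; inconclusive = meets just one of the two conditions; inactive = meets neither condition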;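 note: plate controls were neutral control median for no effect and positive control median for full effect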
3T3 cytotox – cytotoxicity in mouse NIH/3T3 fibroblasts, confirmation, cytotoxicity control for T. cruzi proliferation inhibitor project, cell-based, cherry-pick, single point; 14% of 5,600 active; NIH/3T3 viability, CellTiter-Glo ATP luminescence, 90 h; cytotoxicity (signal decrease), % at 8.35 µM; shares compounds with T cruzi growth-1;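 active = mean signal decrease across replicates above about 35% based on untreated-well scatter, with enough replicates individually passing, limit read from the data; inconclusive = no rule stated though some were filed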;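 note: 0% = median of neutral control wells and 100% = median of positive control wells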
NIH3T3 tox 2 – NIH/3T3 fibroblast cytotoxicity, confirmation, cytotoxicity control, cell-based, cherry-pick, single point, set 2; AID 651744, 2012; NIH/3T3 viability, CellTiter-Glo ATP luminescence, 90 h; 56% of 5,600 active; shares compounds with T cruzi growth-1; inhibition, % at 24.9 µM;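 active = mean loss of cell viability signal at or above a set limit, and enough replicates individually reaching it; inconclusive = meets only the mean limit or only the replicate share; inactive = meets neither condition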;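 note: 0% = median of neutral control wells and 100% = median of positive control wells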
Active calls of the source: *. This is one part of a sample in which hits are shown more often than they occur.

`COCC(=O)Nc1ccc2c(c1)[C@H]1C[C@@H](CC(=O)NCc3ccc(-c4ccccc4)cc3)O[C@H](CO)[C@H]1O2` gave T cruzi growth-1 101.6*, IDH1 mut inh 0.4, KDM4C inh -1.8, T cruzi growth-2 11.7, T cruzi growth-3 -5.4, 3T3 cytotox 8.2 and NIH3T3 tox 2 16.7.
Screening Cc1ccc(S(=O)(=O)N(C)C[C@H]2Oc3c(NC(=O)Nc4ccccc4)cccc3C(=O)N([C@H](C)CO)C[C@H]2C)cc1 returned T cruzi growth-1 100.8*, IDH1 mut inh 0.3, KDM4C inh -0.1, T cruzi growth-2 inconclusive, T cruzi growth-3 19.8, 3T3 cytotox 5.9 and NIH3T3 tox 2 47.8*.
For O=C(CCN1CCCCC1)NCC[C@H]1CC[C@H](NC(=O)Cc2cccnc2)[C@@H](CO)O1 the results were T cruzi growth-1 -33.4, IDH1 mut inh 0.0 and KDM4C inh 0.0.
`C[C@@H]1CN([C@@H](C)CO)C(=O)c2cccc(NS(=O)(=O)c3ccc(Cl)cc3)c2O[C@@H]1CN(C)Cc1ccc(Oc2ccccc2)cc1` gave T cruzi growth-1 96.5, IDH1 mut inh 1.5 and KDM4C inh -1.7.
`C[C@H](CO)N1C[C@H](C)[C@@H](CN(C)C(=O)CN(C)C)Oc2cc(C#Cc3ccccc3)ccc2S1(=O)=O` gave T cruzi growth-1 inconclusive, IDH1 mut inh 0.2, KDM4C inh -0.1, T cruzi growth-2 104.8*, T cruzi growth-3 62.2, 3T3 cytotox 1.8 and NIH3T3 tox 2 103.7*.
`CO[C@@H](CN(C)S(=O)(=O)c1cccc(Cl)c1)[C@@H](C)CN([C@H](C)CO)S(=O)(=O)c1cccc(Cl)c1` gave T cruzi growth-1 90.7, IDH1 mut inh -0.4 and KDM4C inh -2.3.
`C[C@@H]1CN([C@@H](C)CO)S(=O)(=O)c2ccc(C#Cc3ccncc3)cc2O[C@@H]1CN(C)S(=O)(=O)c1ccc(F)cc1` gave T cruzi growth-1 114.3*, IDH1 mut inh 2.5, KDM4C inh -5.2, T cruzi growth-2 inconclusive, T cruzi growth-3 50.8, 3T3 cytotox 34.4* and NIH3T3 tox 2 43.5*.
Screening C[C@H](CO)N1C[C@H](C)[C@H](CN(C)C(=O)Nc2ccccc2)Oc2ncc(C#CC3CCCC3)cc2C1=O returned T cruzi growth-1 60.9 and KDM4C inh -0.5.
Screening CCS(=O)(=O)N1CCCCN2[C@H](CO)[C@@H](c3ccc(C#Cc4ccccc4OC)cc3)[C@@H]2C1 returned T cruzi growth-1 57.8 and KDM4C inh -9.1.
`Cc1ccc(S(=O)(=O)Nc2ccc3c(c2)C(=O)N([C@@H](C)CO)C[C@@H](C)[C@H](CN(C)S(=O)(=O)c2ccccc2)OCCCC[C@@H](C)O3)cc1` gave T cruzi growth-1 104.7*, IDH1 mut inh -1.8, KDM4C inh -0.5, T cruzi growth-2 106.3*, T cruzi growth-3 71.7, 3T3 cytotox 6.7 and NIH3T3 tox 2 22.8.
For Cc1noc(C)c1S(=O)(=O)Nc1cccc2c1O[C@@H](CN(C)Cc1ccccc1)[C@@H](C)CN([C@H](C)CO)C2=O the results were T cruzi growth-1 9.0, IDH1 mut inh -1.5 and KDM4C inh -0.1.
Screening COC(=O)c1cc(NC(=O)CSc2ccccn2)cc(C(=O)OC)c1 returned IDH1 mut inh 0.4.
Screening CCc1c(C)sc(NC(=O)COc2ccc(Cl)cc2)c1C(N)=O returned IDH1 mut inh 0.2.
For O=C(Cc1ccccc1)N1CC[C@H]2[C@H](CO)Nc3ccc(-c4ccccc4)cc3[C@H]21 the results were T cruzi growth-1 inconclusive, KDM4C inh -0.5, T cruzi growth-2 104.8*, T cruzi growth-3 69.1, 3T3 cytotox -9.4 and NIH3T3 tox 2 -20.1.
Screening CCCC#Cc1ccc2c(c1)O[C@H](CN(C)C(=O)c1ccccc1F)[C@H](C)CN([C@@H](C)CO)S2(=O)=O returned T cruzi growth-1 88.1, IDH1 mut inh -0.5 and KDM4C inh -1.2.
`C[C@@H]1CCC2C(C)(C)[C@H](O)CC[C@]2(C)[C@@]12Cc1c(O)cc3c(c1O2)CNC3=O` (some centres not stated) gave IDH1 mut inh 0.7.
For COc1ccc(NC(=O)Nc2ccc3c(c2)C(=O)N([C@@H](C)CO)C[C@H](C)[C@@H](CN(C)S(=O)(=O)c2ccc(OC)cc2)OCCCC[C@H](C)O3)cc1 the results were T cruzi growth-1 inconclusive, KDM4C inh -0.4, T cruzi growth-2 108.5*, T cruzi growth-3 23.2, 3T3 cytotox 17.6 and NIH3T3 tox 2 3.3.
`CCOC(=O)c1c(C)oc2ccc(S(=O)(=O)n3cc(-c4ccc(C)cc4)c(N)n3)cc12` gave IDH1 mut inh 0.1.
CCCC#Cc1ccc([C@H]2[C@H]3CN(CC4CCOCC4)CCCCN3[C@H]2CO)cc1 was read as T cruzi growth-1 64.8 and KDM4C inh 0.7.
For Cc1oc(C(C)(C)C)cc1-c1cc(N)n(-c2ccc(I)cc2)n1 the results were IDH1 mut inh 0.3.
CCCNC(=O)N1[C@H](C#N)[C@@H](c2ccc(C#Cc3cccc(F)c3)cc2)[C@@H]1CO was read as T cruzi growth-1 100.4*, KDM4C inh -2.5, T cruzi growth-2 102.0*, T cruzi growth-3 92.1, 3T3 cytotox 9.1 and NIH3T3 tox 2 -2.4.
For C[C@@H]1CN([C@@H](C)CO)C(=O)c2cc(C#Cc3ccccc3)cnc2O[C@H]1CN(C)S(=O)(=O)c1ccccc1F the results were T cruzi growth-1 90.1 and IDH1 mut inh -0.2.
For CNC[C@H]1[C@@H](c2ccccc2)[C@@H](CO)N1C(=O)Nc1cccc(OC)c1 the results were T cruzi growth-1 32.6 and KDM4C inh -5.0.
C[C@@H]1CN([C@H](C)CO)C(=O)c2c(c3ccccc3n2C)-c2ccccc2CO[C@@H]1CN(C)C was read as T cruzi growth-1 inconclusive, IDH1 mut inh -0.5, KDM4C inh -0.2, T cruzi growth-2 -16.0, T cruzi growth-3 -9.9, 3T3 cytotox -17.9 and NIH3T3 tox 2 1.4.
`Cc1cc(N(CC(=O)Nc2ccc(Cl)c(Cl)c2)S(C)(=O)=O)ccc1Br` gave IDH1 mut inh 0.3.
For O=C(Cn1c2ccccc2n2ncnc12)c1ccc(-c2ccccc2)cc1 the results were IDH1 mut inh -0.6.
Cc1cccc(S(=O)(=O)N2C[C@H]3[C@@H](c4ccccc42)[C@H](CO)N3CC2CCOCC2)c1 was read as T cruzi growth-1 31.6 and KDM4C inh 1.5.
Cc1c(Cl)cccc1NC(=O)CSc1nnc(-c2cccs2)n1C was read as IDH1 mut inh 0.1.
`Cc1ccccc1S(=O)(=O)N1[C@H](C#N)[C@@H](c2ccc(-c3ccc(F)cc3)cc2)[C@@H]1CO` gave T cruzi growth-1 83.6 and KDM4C inh -0.4.

Screens deposited in PubChem BioAssay by Broad Institute.
